From ChEMBL document CHEMBL4706565, “Anti-glioma effects of 2-aminothiophene-3-carboxamide derivatives, ANO1 channel blockers” (Eur J Med Chem, 2020)
Calls of active or inactive are those of the source. No cut-off for these calls is given here.

How the values were obtained:
[1] = target: T1, Anoctamin-1 (Homo sapiens) (UniProt Q5XXA6); assay: Inhibition of human ANO1 channel expressed in HEK293 cells at 10 uM incubated for 10 mins by FLIPR assay relative to control; type: cell-based
T1 sequence (whole entry): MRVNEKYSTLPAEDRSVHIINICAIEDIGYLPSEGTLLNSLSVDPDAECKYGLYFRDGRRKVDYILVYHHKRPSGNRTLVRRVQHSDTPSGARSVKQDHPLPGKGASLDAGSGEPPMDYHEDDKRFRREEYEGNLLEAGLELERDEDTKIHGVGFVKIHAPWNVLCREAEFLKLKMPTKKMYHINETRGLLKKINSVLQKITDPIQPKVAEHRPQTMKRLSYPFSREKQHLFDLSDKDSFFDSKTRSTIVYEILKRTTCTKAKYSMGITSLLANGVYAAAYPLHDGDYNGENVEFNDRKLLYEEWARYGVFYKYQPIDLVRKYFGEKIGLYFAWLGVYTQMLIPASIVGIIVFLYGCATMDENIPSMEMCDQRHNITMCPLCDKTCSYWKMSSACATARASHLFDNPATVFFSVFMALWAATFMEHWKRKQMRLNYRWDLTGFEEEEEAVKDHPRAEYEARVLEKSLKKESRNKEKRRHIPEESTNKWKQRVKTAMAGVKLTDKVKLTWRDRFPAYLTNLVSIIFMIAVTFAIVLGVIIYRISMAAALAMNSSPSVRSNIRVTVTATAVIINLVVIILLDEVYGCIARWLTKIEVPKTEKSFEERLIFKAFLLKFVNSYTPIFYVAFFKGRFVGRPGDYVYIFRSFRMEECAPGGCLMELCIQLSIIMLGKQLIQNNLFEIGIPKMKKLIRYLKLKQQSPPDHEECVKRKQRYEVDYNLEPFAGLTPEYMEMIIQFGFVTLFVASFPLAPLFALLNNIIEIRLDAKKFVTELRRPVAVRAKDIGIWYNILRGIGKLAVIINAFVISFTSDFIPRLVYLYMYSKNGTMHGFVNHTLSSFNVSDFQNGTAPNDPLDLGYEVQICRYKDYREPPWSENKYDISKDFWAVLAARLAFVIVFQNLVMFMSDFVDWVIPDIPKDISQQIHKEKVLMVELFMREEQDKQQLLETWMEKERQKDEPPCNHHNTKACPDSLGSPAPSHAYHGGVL
Procedure, shortened: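 HEK293 cells expressing human ANO1, 50,000 cells/well, plated overnight. Loaded with FLIPR Red membrane-potential dye in HEPES-buffered saline (pH 7.4) for 40-60 min at room temperature. Compound added for 10 min at room temperature, final DMSO 0.5%.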

[2] = target: T2, Anoctamin-1 (Mus musculus) (UniProt Q8BHY3); assay: (§1) Inhibition of GFP-fused mouse ANO1 channel expressed in HEK293A cells assessed as inhibition of ATP-induced channel current amplitude at membrane potential of +80 mV by patch clamp electrophysiology assay; type: cell-based; settings: HEK293-A
T2 sequence (whole entry): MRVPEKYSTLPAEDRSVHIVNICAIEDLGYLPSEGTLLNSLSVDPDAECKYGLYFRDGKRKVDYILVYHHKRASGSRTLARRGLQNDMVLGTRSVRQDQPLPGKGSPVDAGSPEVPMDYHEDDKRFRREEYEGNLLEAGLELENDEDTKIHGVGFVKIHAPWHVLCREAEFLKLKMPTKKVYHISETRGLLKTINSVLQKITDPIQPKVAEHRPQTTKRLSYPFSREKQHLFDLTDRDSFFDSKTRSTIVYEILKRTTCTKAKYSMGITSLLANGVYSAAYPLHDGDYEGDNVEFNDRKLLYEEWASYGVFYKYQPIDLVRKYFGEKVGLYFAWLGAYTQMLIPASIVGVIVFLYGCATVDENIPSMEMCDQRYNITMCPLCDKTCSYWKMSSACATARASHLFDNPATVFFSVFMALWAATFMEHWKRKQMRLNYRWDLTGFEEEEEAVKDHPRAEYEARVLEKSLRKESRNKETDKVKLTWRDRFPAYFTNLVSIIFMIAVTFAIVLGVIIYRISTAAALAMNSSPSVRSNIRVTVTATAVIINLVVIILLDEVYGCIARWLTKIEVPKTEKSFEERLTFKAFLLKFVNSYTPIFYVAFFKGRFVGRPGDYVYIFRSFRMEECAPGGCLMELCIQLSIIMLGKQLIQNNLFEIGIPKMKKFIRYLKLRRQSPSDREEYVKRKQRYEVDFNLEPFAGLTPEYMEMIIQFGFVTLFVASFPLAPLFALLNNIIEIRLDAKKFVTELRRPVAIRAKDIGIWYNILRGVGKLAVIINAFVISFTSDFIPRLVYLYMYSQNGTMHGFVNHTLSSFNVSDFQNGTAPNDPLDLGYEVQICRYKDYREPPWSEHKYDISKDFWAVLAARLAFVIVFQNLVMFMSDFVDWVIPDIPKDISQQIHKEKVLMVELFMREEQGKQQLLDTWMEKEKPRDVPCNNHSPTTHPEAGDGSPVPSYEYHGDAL
Procedure, shortened: (§2)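 Whole-cell recording at room temperature in HEK293A cells transfected with GFP-mANO1, GFP-mANO2 or GFP-mTTYH1. 1 s ramps from +80 to -80 mV, holding potential -10 mV. For ANO1/ANO2: pipette CsCl 146 mM with Ca-EGTA-NMDG, pH 7.3; bath NaCl-based, pH 7.3. For TTYH1: Tris-aspartate pipette (pH 7.2) and Tris-HCl bath (pH 7.4), with […] and BaCl2 added to block K+ channels, and hypotonic (220 mOsm/kg) bath. Washout recordings assessed reversibility.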

Anoctamin-1 = target: T3, Anoctamin-1 (Mus musculus, UniProt Q8BHY3); assay: as §1; type: cell-based, HEK293-A; procedure, shortened: as §2
T3 sequence (Q8BHY3 whole entry): T2 sequence (whole entry)

U-251 [3] = assay: Inhibition of anchorage-independent colony formation in human U251 cells at 10 uM incubated for 14 days by crystal violet staining based soft agar colony formation assay; type: functional, cell-based; settings: time 14.0 day
Procedure, shortened: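 Soft agar assay: 2.0×10^3 U251 cells in complete medium with 0.3% agar over a 0.6% bottom agar layer. Treated with compounds at 1-100 μM for 14 days, 37 °C, 5% CO2. Colonies stained with crystal violet for 24 h, whole wells photographed and colonies counted against DMSO control; n = 3.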

U-251 [4] = assay: Upregulation of E-cadherin protein expression in human U251 cells incubated for 18 hrs by Western blot analysis; type: functional, cell-based; settings: dose 1-10 µM
Procedure, shortened: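 U251 cells (5×10^5) treated with compounds for 18 h, lysed in NP40 buffer with protease inhibitors. 25 μg lysate run on SDS-PAGE and blotted for E-cadherin, β-actin as loading control. Primary antibodies at 1:1000 (actin 1:10000). Bands quantified by densitometry; one-way ANOVA.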

U138-MG = assay: Antiproliferative activity against human U138 cells overexpressing ANO1 assessed as reduction in cell viability measured after 72 hrs by Celltiter-glo assay; type: functional
Procedure, shortened: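 5.0×10^3 cells/well seeded, overnight, then compounds added as 1:4 serial dilutions in DMSO; viability read after 72 h with CellTiter-Glo luminescence. GI50 from fitted dose-response curves; triplicate wells, SD from three independent experiments. DMEM for U251 and U138, MEM for U87MG, both with 10% FBS and pen/strep, 37 °C, 5% CO2.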

Row | inhibition [1] | inhibition [2] | IC50 (Anoctamin-1) | Structure (SMILES) | inhibition (U-251 [3]) | Activity (U-251 [4]) | GI50 (U138-MG)
1 | 86.9% | Dose-dependent effect | 2.56 µM | CC(C)(C)C(=O)Nc1sc2c(c1C(N)=O)CCC(C(C)(C)C)C2 (configuration not stated) | inactive | Dose-dependent effect | 22.2 µM
2 | 72.2% | Dose-dependent effect | 1.75 µM | NC(=O)c1c(NC(=S)NC(=O)c2ccc(Cl)cc2)sc2c1CCC2 | inactive | Dose-dependent effect | 13.2 µM
